Laboratory results published in ChEMBL document CHEMBL2331169, “Search for α3β₂/₃γ2 subtype selective ligands that are stable on human liver microsomes” (Bioorg Med Chem, 2013).
The source made the active and inactive calls. The calls are words filed in the database; no cut-off is given here.

How the values were obtained:
[1] = (§1) Metabolic stability in human liver microsomes assessed as compound remaining at 1 uM measured at 60 mins by LC-MS/MS analysis relative to control; format: ADME, Microsome; conditions: liver microsomes, read-out: Stability
Procedure, shortened: (§2)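 Pooled human liver microsomes (150 donors, 0.5 mg protein/ml) with 2.5 mM NADPH and 3.3 mM MgCl2 in 100 mM phosphate pH 7.4, 0.1% DMSO final, 37 °C, reaction started with microsomes. Aliquots quenched in cold acetonitrile with internal standard; LC-MS/MS in positive-ion ESI MRM mode. Percent remaining is analyte/internal-standard peak-area ratio versus 0 min ×100; duplicates.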

[2] = Metabolic stability in heat inactivated human liver microsomes assessed as compound remaining at 10 uM measured at 60 mins by LC-MS/MS analysis relative to control; format: ADME, Microsome; conditions: read-out: Stability
Procedure, shortened: (§3)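 Control incubation with heat-inactivated human liver microsomes (0.5 mg protein/ml) in 100 mM phosphate pH 7.4, 37 °C, sampled at 0 and 60 min. Samples quenched in acetonitrile with internal standard and analysed by LC-MS/MS. Percent remaining is the peak-area ratio relative to 0 min ×100; duplicates.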

[3] = biological target: T1, GABA A receptor alpha-5/beta-3/gamma-2 (Rattus norvegicus) (UniProt P18508+P19969+P63079); test: Agonist activity at rat GABAA alpha5beta3gamma2 receptor expressed in Xenopus oocytes assessed as stimulation of GABA-induced chloride current at 1 uM incubated 30 secs prior to GABA induction measured after 15 mins by two-electrode voltage clamp assay relative to control; format: cell-based; conditions: Oocyte
Procedure, shortened: (§4)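 Rat GABAA β3 and γ2 cDNAs plus α1, α2, α3 or α5 cDNA injected into Xenopus oocytes; follicle layers removed 36 h later. Two-electrode recording with […]-filled electrodes; oocytes perfused with Ringer (90 mM NaCl, 5 mM HEPES pH 7.4, 1 mM MgCl2, KCl, CaCl2) switched to GABA at EC3 with drug (0.1% DMSO final). Mean ± SEM, 3–4 oocytes, ≥2 batches.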

[4] = Metabolic stability in human liver microsomes assessed as compound remaining at 10 uM measured at 30 mins by LC-MS/MS analysis relative to control; format: ADME, Microsome; conditions: read-out: Stability; procedure, shortened: as §2
[5] = (§5) Metabolic stability in heat inactivated human liver microsomes assessed as compound remaining at 1 uM measured at 60 mins by LC-MS/MS analysis relative to control; format: ADME, Microsome; conditions: heat-inactivated liver microsomes, read-out: Stability; procedure, shortened: as §3
[6] = (§6) Metabolic stability in human liver microsomes assessed as compound remaining at 1 uM measured at 30 mins by LC-MS/MS analysis relative to control; format: ADME, Microsome; conditions: liver microsomes, read-out: Stability; procedure, shortened: as §2
[7] = biological target: T2, GABA-A receptor; alpha-1/beta-2/gamma-2 (Rattus norvegicus) (UniProt P18508+P62813+P63138); test: Agonist activity at rat GABAA alpha1beta3gamma2 receptor expressed in Xenopus oocytes assessed as stimulation of GABA-induced chloride current at 100 nM incubated 30 secs prior to GABA induction measured after 15 mins by two-electrode voltage clamp assay relative to control; format: cell-based; conditions: Oocyte; procedure, shortened: as §4
[8] = Metabolic stability in human liver microsomes assessed as compound remaining at 10 uM measured at 15 mins by LC-MS/MS analysis relative to control; format: ADME, Microsome; conditions: read-out: Stability; procedure, shortened: as §2
[9] = biological target: T1, GABA A receptor alpha-5/beta-3/gamma-2 (Rattus norvegicus); test: Agonist activity at rat GABAA alpha5beta3gamma2 receptor expressed in Xenopus oocytes assessed as stimulation of GABA-induced chloride current at 100 nM incubated 30 secs prior to GABA induction measured after 15 mins by two-electrode voltage clamp assay relative to control; format: cell-based; conditions: Oocyte; procedure, shortened: as §4
[10] = biological target: T3, GABA A receptor alpha-2/beta-2/gamma-2 (Rattus norvegicus) (UniProt P18508+P23576+P63138); test: Agonist activity at rat GABAA alpha2beta3gamma2 receptor expressed in Xenopus oocytes assessed as stimulation of GABA-induced chloride current at 100 nM incubated 30 secs prior to GABA induction measured after 15 mins by two-electrode voltage clamp assay relative to control; format: cell-based; conditions: Oocyte; procedure, shortened: as §4
[11] = biological target: Gamma-aminobutyric acid receptor subunit alpha-3 (Rattus norvegicus) (UniProt P20236); test: Agonist activity at rat GABAA alpha3beta3gamma2 receptor expressed in Xenopus oocytes assessed as stimulation of GABA-induced chloride current at 1 uM incubated 30 secs prior to GABA induction measured after 15 mins by two-electrode voltage clamp assay relative to control; format: cell-based; conditions: Oocyte; procedure, shortened: as §4
[12] = biological target: T2, GABA-A receptor; alpha-1/beta-2/gamma-2 (Rattus norvegicus); test: Agonist activity at rat GABAA alpha1beta3gamma2 receptor expressed in Xenopus oocytes assessed as stimulation of GABA-induced chloride current at 1 uM incubated 30 secs prior to GABA induction measured after 15 mins by two-electrode voltage clamp assay relative to control; format: cell-based; conditions: Oocyte; procedure, shortened: as §4
[13] = biological target: Gamma-aminobutyric acid receptor subunit alpha-3 (Rattus norvegicus) (UniProt P20236); test: Agonist activity at rat GABAA alpha3beta3gamma2 receptor expressed in Xenopus oocytes assessed as stimulation of GABA-induced chloride current at 100 nM incubated 30 secs prior to GABA induction measured after 15 mins by two-electrode voltage clamp assay relative to control; format: cell-based; conditions: Oocyte; procedure, shortened: as §4
[14] = Metabolic stability in human liver microsomes assessed as compound remaining at 1 uM measured at 15 mins by LC-MS/MS analysis relative to control; format: ADME, Microsome; conditions: read-out: Stability; procedure, shortened: as §2
[15] = biological target: T3, GABA A receptor alpha-2/beta-2/gamma-2 (Rattus norvegicus); test: Agonist activity at rat GABAA alpha2beta3gamma2 receptor expressed in Xenopus oocytes assessed as stimulation of GABA-induced chloride current at 1 uM incubated 30 secs prior to GABA induction measured after 15 mins by two-electrode voltage clamp assay relative to control; format: cell-based; conditions: Oocyte; procedure, shortened: as §4
[16] = Metabolic stability in human liver microsomes assessed as compound remaining at 10 uM measured at 60 mins by LC-MS/MS analysis relative to control; format: ADME, Microsome; conditions: read-out: Stability; procedure, shortened: as §2
Rattus norvegicus [17] = test: Anxiolytic activity in rat assessed as increase in time spent in lighted area at 3 mg/kg, ip administered 20 mins prior to testing measured for 30 mins by light/dark cycle test relative to vehicle-treated control; format: functional, organism-based; design: dose 3 mg/kg
Rattus norvegicus [18] = test: Sedative activity in rat assessed as reduction of D-amphetamine sulfate-induced locomotion at 3 mg/kg, ip administered 20 mins prior to testing measured for 90 mins relative to vehicle-treated control; format: functional, organism-based; design: dose 3 mg/kg
Procedure, shortened: (§7)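 Rats kept ≥10 days on a reversed light/dark cycle. Drug or saline (2 ml/kg) given i.p. 20 min before an open-field arena; spontaneous x–y locomotion recorded 30 min by beam breaks. D-amphetamine sulfate 0.5 mg/kg i.p. then given, and locomotion recorded a further 90 min.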

Liver microsomes [19] = test: as §1; format: ADME, Microsome; conditions: microsomes, 1 h, 1 µM; procedure, shortened: as §2
Liver microsomes [20] = test: as §6; format: ADME, Microsome; conditions: microsomes, 0.5 h, 1 µM; procedure, shortened: as §2
Liver microsomes [21] = test: as §5; format: ADME, Microsome; conditions: microsomes, 1 h, 1 µM; procedure, shortened: as §3
Rattus norvegicus [22] = test: Sedative activity in rat assessed as reduction of D-amphetamine sulfate-induced locomotion at 10 to 100 mg/kg, ip administered 20 mins prior to testing measured for 90 mins relative to vehicle-treated control; format: functional, organism-based; procedure, shortened: as §7
Rattus norvegicus [23] = test: Anxiolytic activity in rat assessed as increase in time spent in lighted area at 10 to 100 mg/kg, ip administered 20 mins prior to testing measured for 30 mins by light/dark cycle test relative to vehicle-treated control; format: functional, organism-based

Gamma-aminobutyric acid receptor subunit alpha-3 (Rattus norvegicus), sequence (P20236 whole entry): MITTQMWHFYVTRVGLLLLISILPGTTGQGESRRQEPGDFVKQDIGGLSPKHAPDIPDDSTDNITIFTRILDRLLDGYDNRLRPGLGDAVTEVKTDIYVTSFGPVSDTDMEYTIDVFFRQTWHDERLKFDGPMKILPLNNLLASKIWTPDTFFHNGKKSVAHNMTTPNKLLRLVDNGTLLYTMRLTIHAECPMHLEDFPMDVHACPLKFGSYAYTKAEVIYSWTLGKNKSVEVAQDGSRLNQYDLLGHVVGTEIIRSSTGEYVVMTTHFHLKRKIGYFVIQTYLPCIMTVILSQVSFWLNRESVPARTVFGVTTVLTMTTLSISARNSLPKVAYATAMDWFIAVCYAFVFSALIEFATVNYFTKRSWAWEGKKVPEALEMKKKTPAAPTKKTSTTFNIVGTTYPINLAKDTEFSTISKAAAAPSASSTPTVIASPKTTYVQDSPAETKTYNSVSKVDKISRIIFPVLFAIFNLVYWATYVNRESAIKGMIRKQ

| Compound | remaining at 1 h, 1 µM [1] [%] | remaining at 1 h, 10 µM [2] [%] | Activity [3] [%] | remaining at 0.5 h, 10 µM [4] [%] | remaining at 1 h, 1 µM [5] [%] | remaining at 0.5 h, 1 µM [6] [%] | Activity [7] [%] | remaining at 0.25 h, 10 µM [8] [%] | Activity [9] [%] | Activity [10] [%] | Activity [11] [%] | Activity [12] [%] | Activity [13] [%] | remaining at 0.25 h, 1 µM [14] [%] | Activity [15] [%] | remaining at 1 h, 10 µM [16] [%] | further results |
| --- | --- | --- | --- | --- | --- | --- | --- | --- | --- | --- | --- | --- | --- | --- | --- | --- | --- |
| C#Cc1ccc2c(c1)C(c1ccccc1F)=NCc1c(C(=O)NC)ncn1-2 | 92.3 | 108 | 361 | 103 | 116 | 95.9 | 152 | 96.8 | 326 | 241 | 485 | 201 | 349 | 97.3 | 287 | 103 |  |
| C#Cc1ccc2c(c1)C(c1ccccc1)=NCc1c(C(=O)NC)ncn1-2 | 5.2 | 114 | 307 | 104 | 114 | 37.5 | 132 | 107 | 257 | 211 | 831 | 192 | 412 | 87.3 | 287 | 82.8 |  |
| C#Cc1ccc2c(c1)C(c1ccccn1)=NCc1c(-c3nc(C(C)C)no3)ncn1-2 | 89.5 | 91.7 | 252 | 99.3 | 113 | 98.7 | 117 | 106 | 130 | 139 | 375 | 178 | 143 | 97.8 | 236 | 95.1 |  |
| C#Cc1ccc2c(c1)C(c1ccccc1)=NCc1c(C(=O)OCC)ncn1-2 | 1.5 | 102 |  | 13.9 | 107 | 11.2 |  | 47.6 |  |  |  |  |  | 41.4 |  | 1.7 |  |
| CN1C(=O)CN=C(c2ccccc2)c2cc(Cl)ccc21 |  |  |  |  |  |  |  |  |  |  |  |  |  |  |  |  | Activity (Rattus norvegicus [17]): Active; Activity (Rattus norvegicus [18]): Active |
| C#Cc1ccc2c(c1)C(c1ccccc1)=NCc1c(C(=O)O)ncn1-2 | 111 | 97.2 |  | 94.8 | 106 | 110 |  | 95.3 |  |  |  |  |  | 108 |  | 94.8 |  |
| C#Cc1ccc2c(c1)C(c1ccccn1)=NCc1c(C(=O)OCC)ncn1-2 | 80.2 | 95.4 |  | 90.4 | 93.8 | 95.6 |  | 103 |  |  |  |  |  | 106 |  | 76.1 |  |
| C#Cc1ccc2c(c1)C(c1ccccn1)=NCc1c(C(=O)NC)ncn1-2 |  | 110 | 182 | 106 | 110 |  | 117 | 104 | 122 | 140 | 376 | 171 | 163 | 109 | 226 | 110 | Stability (Liver microsomes [19]): 136.4%; Stability (Liver microsomes [20]): 126% |
| C#Cc1ccc2c(c1)C(c1ccccc1)=NCc1c(-c3nc(C(C)C)no3)ncn1-2 | 90.8 | 119 | 291 | 108 |  | 110 | 107 | 109 | 175 | 160 | 381 | 150 | 195 | 100 | 281 | 96.6 | Stability (Liver microsomes [21]): 137.5%; Activity (Rattus norvegicus [22]): inactive; Activity (Rattus norvegicus [23]): Active |
| C#Cc1ccc2c(c1)C(c1ccccc1F)=NCc1c(C(=O)OCC)ncn1-2 | 0.3 | 110 |  | 3.6 | 102 | 2.2 |  | 20 |  |  |  |  |  | 13.5 |  | 0.6 |  |
| C#Cc1ccc2c(c1)C(c1ccccc1F)=NCc1c(-c3nc(C(C)C)no3)ncn1-2 |  |  | 331 |  |  |  | 140 |  | 239 | 154 | 460 | 234 | 226 |  | 225 |  |  |
| C#Cc1ccc2c(c1)C(c1ccccn1)=NCc1c(C(=O)O)ncn1-2 | 110 | 88.3 |  | 86.1 | 97 | 105 |  | 91.4 |  |  |  |  |  | 102 |  | 85.9 |  |
